The test system of data set [1] is Mus musculus. Nature of the data set: Tested for the ability to protect against subcutaneous pentylenetetrazole seizure test. Format: functional. To be noted: sc. In outline:
(§1)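 Male Swiss Webster mice (20–25 g) were dosed ip (10 mL/kg; saline or 1% CMC suspension), with ≥3 groups of 4–8 mice. At 0.5 h, pentylenetetrazole 85 mg/kg was given sc into the neck fold, and mice were watched for 30 min. Protection meant absence of clonic spasms lasting ≥5 s. ED50 is in mg/kg; doses went up to 300 mg/kg.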

The species named for data set [2] is Mus musculus. Nature of the data set: Tested for the ability to protect against maximal electroshock seizure test. Format: functional. In outline:
(§2)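 Adult male Swiss Webster mice (20–25 g) received drug ip (10 mL/kg) in normal saline or as a 1% CMC suspension. At least three dose groups of 4–8 mice were used, tested at 0.5 h. Maximal electroshock used a 50 mA current. ED50 is in mg/kg; time of peak effect was not determined; doses went up to 300 mg/kg.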
A general note: The maximal electroshock test induces tonic seizures with an electrical stimulus.

For data set [3], the system named is Mus musculus. Nature of the data set: Tested for the ability to protect against subcutaneous pentylenetetrazole seizure test; NA= Not active up to 300 mg/kg. Format: functional, organism-based. On the set-up: dose 300 mg/kg. Summed up:
as §1

Data set [4] concerns Mus musculus. Nature of the data set: Tested for the ability to protect against maximal electroshock seizure test; NA= Not active up to 300 mg/kg. Format: functional, organism-based. More on the design: dose 300 mg/kg. Summed up: as §2
The subject of data set [5] is Mus musculus. Nature of the data set: Tested for the ability to protect against subcutaneous pentylenetetrazole seizure test; Activity at 300 mg/kg but ED50 can not be estimated. The format is functional, organism-based. More on the design: dose 300 mg/kg. Summed up:
as §1

For data set [6], the system named is Mus musculus. Nature of the data set: Tested for the ability to protect against subcutaneous pentylenetetrazole seizure test; Previously tested. Conditions: sc. The format is functional.
Data set [7] concerns Mus musculus. Nature of the data set: Intraperitoneal anticonvulsant activity in the maximal electroshock seizure test expressed as median effective dose in phase II trial in mice. Conditions: ip.
The nature of data set [8]: Protective index is the ratio between TD50 and ED50 values in maximal electroshock seizure test (MES). Format: functional. In outline: (§3)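 Phase II quantification in mice was run by the NIH ADD Program. Compounds were given ip, and ED50 (mg/kg) was read at the time of peak effect. The protective index is TD50 (rotorod ataxia) divided by ED50 in the MES or scMET test.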

Data set [9] is described as follows: Protective index is the ratio between TD50 and ED50 values in subcutaneous pentylenetetrazole seizure test (scMET). The format is functional. Summed up: as §3
The test system of data set [10] is Mus musculus. Description: Tested for the ability to protect against maximal electroshock seizure test; Activity at 300 mg/kg, but ED50 cannot be estimated. The format is functional, organism-based. On the set-up: dose 300 mg/kg. Summed up: as §2
Data set [11] relates to Mus musculus. Nature of the data set: Tested for the ability to protect against subcutaneous pentylenetetrazole seizure test; Activity at 300 mg/kg but ED50 cannot be estimated. Format: functional, organism-based. More on the design: dose 300 mg/kg. In outline:
as §1

Data set [12] can be described thus: Tested for median toxic dose in rotarod ataxia test for neurological toxicity in mice. Conditions: mouse, in vivo. The format is organism-based. Summed up:
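Neurotoxicity was measured in mice by the NIH ADD Program using the rotorod ataxia test. Drug was given ip, and the median toxic dose (mg/kg) was measured at the time of peak deficit.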
(Falling from the rotarod earlier than controls is read as motor impairment.)

Data set [13] deals with Mus musculus. Nature of the data set: Anticonvulsant activity of the substance upon subcutaneous administration in pentylenetetrazole seizure test in mice. The format is functional. To be noted: ip, in the assay text read “upon intraperitoneal administration” for “upon subcutaneous administration”. In outline: as §3
The subject of data set [14] is Mus musculus. Description: Anticonvulsant activity in the in the subcutaneous pentylenetetrazole seizure test in the mice. To be noted: sc. Format: functional. Summed up:
as §3

For data set [15], the system named is Mus musculus. Nature of the data set: Anticonvulsant activity of the substance upon subcutaneous administration in pentylenetetrazole seizure test in mice; NA= Not active. Format: functional, organism-based.

Structures are written as SMILES. The source made the active and inactive calls. The rule behind the calls is not given here. Bounds are passed on as bounds.

As a reminder, the ED50 is the dose at which the effect has come halfway, by size or by number of responders. For the molecule `CCC(C)[C@H]1C(=O)N=C(N)N1C(=O)OCc1ccccc1` (stereo partly drawn), the 50% effective dose (ED50) worked out at 176 mg/kg in the data set with Mus musculus [1] and 74.4 mg/kg in the data set filed under Mus musculus [2].
As to `CSCC[C@H]1C(=O)N=C(N)N1C(=O)OCc1ccccc1`, the ED50 entry in the data set with Mus musculus [3] and with Mus musculus [4] was “inactive” each time.
For the molecule `CC(C)[C@H]1C(=O)N=C(N)N1C(=O)OCc1ccccc1`, the ED50 entry was “Activity” in the data set on Mus musculus [5] and 51.9 mg/kg in the data set listed under Mus musculus [2].
Turning to `NC1=NC(=O)[C@H](Cc2ccccc2)N1C(=O)OCc1ccccc1`, the ED50 entry in the data set with Mus musculus [4] is “inactive”. Moreover, the ED50 with Mus musculus [6] is more than 1000 mg/kg.
On to `CC(C)C[C@H]1C(=O)N=C(N)N1C(=O)OCc1ccccc1`, for which the ED50 with Mus musculus [7] is 98.6 mg/kg; in the data set on Mus musculus [6] it was 141 mg/kg. The results for the PI in data set [8] and in data set [9] were 3.5 and 2.5, respectively.
As for `NC1=NC(=O)CN1C(=O)OCc1ccccc1`, the ED50 entry in the data set on Mus musculus [3] is “inactive”. Further, the ED50 entry in the data set on Mus musculus [10] is on record as “Activity”.
As to `NC1=NC(=O)[C@H](Cc2c[nH]c3ccccc23)N1C(=O)OCc1ccccc1`, the ED50 entry in the data set on Mus musculus [11] was “Activity”. In addition, the ED50 entry in the data set with Mus musculus [4] is “inactive”.
`CCC[C@@H]1C(=O)N=C(N)N1C(=O)OCc1ccccc1`: the 50% effective dose (ED50) in the data set on Mus musculus [1] was found to be 374 mg/kg. Also, the ED50 entry with Mus musculus [4] was “inactive”.
On to `CCCC[C@H]1C(=O)N=C(N)N1C(=O)OCc1ccccc1`, for which the ED50 result in the data set with Mus musculus [5] was “Activity”; in the data set listed under Mus musculus [2] it was more than 1000 mg/kg.
As for `NC1=NC(=O)[C@H](CSCc2ccccc2)N1C(=O)OCc1ccccc1`, the ED50 entry in the data set with Mus musculus [3] and in the data set on Mus musculus [4] was “inactive” throughout.
For the molecule `NC(=O)CC[C@H]1C(=O)N=C(N)N1C(=O)OCc1ccccc1`, the ED50 result with Mus musculus [3] and with Mus musculus [4] was “inactive” throughout.
`C=CC[C@H]1C(=O)N=C(N)N1C(=O)OCc1ccccc1`: the ED50 in the data set with Mus musculus [1] is 193 mg/kg; in the data set filed under Mus musculus [2] it was 53.3 mg/kg.
Consider `C[C@H]1C(=O)N=C(N)N1C(=O)OCc1ccccc1`, for which the ED50 result in the data set with Mus musculus [3] is “inactive”. Besides, the ED50 in the data set listed under Mus musculus [2] was 171 mg/kg.
A word on the TD50: it is the 50% point of the dose-response relation for the toxic effect studied. Consider `CCC[C@H]1C(=O)N=C(N)N1C(=O)OCc1ccccc1`, for which the ED50 in the data set on Mus musculus [7] was 80.2 mg/kg; in the data set with Mus musculus [1], 141 mg/kg; in the data set filed under Mus musculus [2], 53.3 mg/kg; with Mus musculus [13], 141 mg/kg. Besides, the PI in [8] was determined as 2.3; in [9], 1.3. This molecule came in with a TD50 in data set [12] of 188 mg/kg.
`CC[C@H]1C(=O)N=C(N)N1C(=O)OCc1ccccc1`: the median effective dose (ED50) was less than 500 mg/kg in the data set with Mus musculus [14], 99.5 mg/kg with Mus musculus [7], 223 mg/kg in the data set on Mus musculus [1] and 69.2 mg/kg in the data set listed under Mus musculus [2]. In [12], this molecule showed a TD50 of less than 500 mg/kg.
`CC1(C)C(=O)N=C(N)N1C(=O)OCc1ccccc1`: the ED50 result with Mus musculus [3] is “inactive”. It took a dose of 228 mg/kg to reach the 50% effect level in the data set filed under Mus musculus [2] (ED50).
In the case of `O=C1NC(=O)C(c2ccccc2)(c2ccccc2)N1`, the ED50 result with Mus musculus [15] is “inactive”.

Source of the values: ChEMBL document CHEMBL1127445, “Structure-activity study of 5-substituted 1-carbobenzoxy-2-iminohydantoins as potential anticonvulsant agents” (J Med Chem, 1994).
